Experimental data as given in paper PMC2741613 (Journal of the American Chemical Society, 2009).

Tests used:
Type in all cases: biochemical
Lyp = target: T1, Lyp (Homo sapiens, UniProt Q9Y2R2); test: PTP activity assay with pNPP, Lyp
T1 sequence (Q9Y2R2 1-807): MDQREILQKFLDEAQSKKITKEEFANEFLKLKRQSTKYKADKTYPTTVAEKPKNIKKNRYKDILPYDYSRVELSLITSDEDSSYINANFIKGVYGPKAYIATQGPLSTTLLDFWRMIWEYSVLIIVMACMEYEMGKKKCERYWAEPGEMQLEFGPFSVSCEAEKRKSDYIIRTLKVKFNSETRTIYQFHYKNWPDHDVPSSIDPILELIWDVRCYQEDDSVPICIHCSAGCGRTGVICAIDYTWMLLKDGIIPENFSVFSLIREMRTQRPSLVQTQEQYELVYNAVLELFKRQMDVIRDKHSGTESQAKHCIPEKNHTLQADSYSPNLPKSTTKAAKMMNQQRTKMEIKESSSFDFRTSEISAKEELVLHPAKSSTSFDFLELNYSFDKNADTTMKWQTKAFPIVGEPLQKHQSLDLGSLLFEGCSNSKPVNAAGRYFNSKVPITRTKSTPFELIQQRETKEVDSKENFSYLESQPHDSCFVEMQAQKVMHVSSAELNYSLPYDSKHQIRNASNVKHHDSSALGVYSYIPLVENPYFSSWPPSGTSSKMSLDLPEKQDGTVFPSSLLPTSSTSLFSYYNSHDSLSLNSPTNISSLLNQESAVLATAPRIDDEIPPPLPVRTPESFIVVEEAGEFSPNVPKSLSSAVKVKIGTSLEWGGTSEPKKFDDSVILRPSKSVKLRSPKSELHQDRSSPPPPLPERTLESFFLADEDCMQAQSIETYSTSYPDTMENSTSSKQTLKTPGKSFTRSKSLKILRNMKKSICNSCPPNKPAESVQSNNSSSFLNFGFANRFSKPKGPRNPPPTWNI

VHR = VHR (Homo sapiens, UniProt P51452); test: PTP activity assay with pNPP, VHR
In short: (§1)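 Reactions started by adding enzyme to mixtures with various pNPP and test-compound concentrations. Rates were fitted with an enzyme-kinetics model for Ki.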

LMWPTP = target: T2, LMWPTP (Homo sapiens, UniProt P24666); test: PTP activity assay with pNPP, LMWPTP
T2 sequence (P24666 1-158): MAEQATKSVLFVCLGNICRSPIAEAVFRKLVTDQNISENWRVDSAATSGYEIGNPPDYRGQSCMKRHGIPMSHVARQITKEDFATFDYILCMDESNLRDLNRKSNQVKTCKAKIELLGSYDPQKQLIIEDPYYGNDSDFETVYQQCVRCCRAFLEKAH
In short: as §1

CD45 = target: T3, CD45 (Homo sapiens, UniProt P08575); test: PTP activity assay with pNPP, CD45
T3 sequence (P08575 26-1306): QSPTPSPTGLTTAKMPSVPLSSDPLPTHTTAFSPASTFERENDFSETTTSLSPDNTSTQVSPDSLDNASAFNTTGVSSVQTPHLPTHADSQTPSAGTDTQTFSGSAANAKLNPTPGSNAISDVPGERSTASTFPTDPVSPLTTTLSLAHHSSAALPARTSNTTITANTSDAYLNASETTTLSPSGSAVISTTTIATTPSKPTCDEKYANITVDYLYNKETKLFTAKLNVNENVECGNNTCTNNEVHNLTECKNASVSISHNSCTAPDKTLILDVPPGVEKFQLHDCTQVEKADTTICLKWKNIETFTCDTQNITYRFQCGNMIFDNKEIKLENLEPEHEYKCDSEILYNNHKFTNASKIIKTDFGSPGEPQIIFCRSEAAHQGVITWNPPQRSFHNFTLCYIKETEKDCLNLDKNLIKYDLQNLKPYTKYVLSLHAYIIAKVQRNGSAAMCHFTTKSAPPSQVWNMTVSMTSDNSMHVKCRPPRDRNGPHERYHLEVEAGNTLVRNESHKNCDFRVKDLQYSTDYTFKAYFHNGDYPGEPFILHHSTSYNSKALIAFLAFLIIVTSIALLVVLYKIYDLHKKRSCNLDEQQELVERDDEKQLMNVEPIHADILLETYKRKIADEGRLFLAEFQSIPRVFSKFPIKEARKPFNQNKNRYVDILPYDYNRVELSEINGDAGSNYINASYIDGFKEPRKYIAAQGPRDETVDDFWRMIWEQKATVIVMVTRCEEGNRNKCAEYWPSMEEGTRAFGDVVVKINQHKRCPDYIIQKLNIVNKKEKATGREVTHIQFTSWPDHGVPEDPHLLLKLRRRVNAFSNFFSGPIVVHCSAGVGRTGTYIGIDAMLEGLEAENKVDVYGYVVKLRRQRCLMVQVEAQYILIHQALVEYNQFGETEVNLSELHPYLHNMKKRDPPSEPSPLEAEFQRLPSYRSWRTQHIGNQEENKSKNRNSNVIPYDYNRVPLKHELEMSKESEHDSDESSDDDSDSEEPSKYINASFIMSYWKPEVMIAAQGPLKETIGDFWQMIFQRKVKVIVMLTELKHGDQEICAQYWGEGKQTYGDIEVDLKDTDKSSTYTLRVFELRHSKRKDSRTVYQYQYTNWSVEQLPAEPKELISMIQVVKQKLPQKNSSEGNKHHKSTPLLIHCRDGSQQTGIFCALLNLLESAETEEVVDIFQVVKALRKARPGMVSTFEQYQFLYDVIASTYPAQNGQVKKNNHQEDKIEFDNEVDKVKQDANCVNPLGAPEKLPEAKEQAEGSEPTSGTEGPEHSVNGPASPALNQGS
In short: as §1

SHP2 = target: T4, SHP2 (Homo sapiens, UniProt Q06124); test: PTP activity assay with pNPP, SHP2
T4 sequence (Q06124 1-593): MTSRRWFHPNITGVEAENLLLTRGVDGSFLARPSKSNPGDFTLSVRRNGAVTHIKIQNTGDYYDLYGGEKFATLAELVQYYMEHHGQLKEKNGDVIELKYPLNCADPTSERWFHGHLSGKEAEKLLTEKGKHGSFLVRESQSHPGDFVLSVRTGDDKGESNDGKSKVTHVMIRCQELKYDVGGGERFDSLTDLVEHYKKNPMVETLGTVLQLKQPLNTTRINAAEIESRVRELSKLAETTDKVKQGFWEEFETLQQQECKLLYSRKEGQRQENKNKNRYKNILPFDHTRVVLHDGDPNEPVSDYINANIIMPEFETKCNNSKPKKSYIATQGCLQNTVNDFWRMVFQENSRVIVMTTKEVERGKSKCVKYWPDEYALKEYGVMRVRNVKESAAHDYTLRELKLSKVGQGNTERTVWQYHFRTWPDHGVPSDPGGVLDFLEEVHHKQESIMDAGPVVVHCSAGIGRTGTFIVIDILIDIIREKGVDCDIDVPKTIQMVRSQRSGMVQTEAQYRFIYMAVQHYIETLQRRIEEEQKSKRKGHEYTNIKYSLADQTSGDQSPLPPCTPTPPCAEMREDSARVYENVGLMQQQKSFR
In short: as §1

PTPα = PTPα (Homo sapiens, UniProt P18433); test: PTP activity assay with pNPP, PTPα
In short: as §1

Measured: Ki

PTPα, sequence (P18433 20-802): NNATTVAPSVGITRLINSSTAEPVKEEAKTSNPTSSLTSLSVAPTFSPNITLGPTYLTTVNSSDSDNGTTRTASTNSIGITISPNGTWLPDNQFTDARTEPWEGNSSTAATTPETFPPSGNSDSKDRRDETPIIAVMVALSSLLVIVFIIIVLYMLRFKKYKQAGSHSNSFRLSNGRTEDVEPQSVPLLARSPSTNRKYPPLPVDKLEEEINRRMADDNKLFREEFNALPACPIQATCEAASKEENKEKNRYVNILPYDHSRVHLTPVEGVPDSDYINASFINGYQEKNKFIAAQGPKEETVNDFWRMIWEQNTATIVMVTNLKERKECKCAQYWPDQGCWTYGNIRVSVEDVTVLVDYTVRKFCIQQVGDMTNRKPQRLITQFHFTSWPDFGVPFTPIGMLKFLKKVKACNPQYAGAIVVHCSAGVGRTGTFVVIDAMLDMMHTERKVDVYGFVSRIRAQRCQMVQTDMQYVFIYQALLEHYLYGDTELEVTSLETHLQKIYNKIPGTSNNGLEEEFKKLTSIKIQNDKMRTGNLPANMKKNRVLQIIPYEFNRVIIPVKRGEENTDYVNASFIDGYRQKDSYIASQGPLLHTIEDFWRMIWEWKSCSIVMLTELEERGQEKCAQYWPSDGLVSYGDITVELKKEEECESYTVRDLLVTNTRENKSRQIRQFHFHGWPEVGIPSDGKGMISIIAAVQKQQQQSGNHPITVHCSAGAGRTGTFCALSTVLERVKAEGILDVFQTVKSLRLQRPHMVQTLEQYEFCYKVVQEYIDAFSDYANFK
VHR, sequence (P51452 whole entry, species assumed): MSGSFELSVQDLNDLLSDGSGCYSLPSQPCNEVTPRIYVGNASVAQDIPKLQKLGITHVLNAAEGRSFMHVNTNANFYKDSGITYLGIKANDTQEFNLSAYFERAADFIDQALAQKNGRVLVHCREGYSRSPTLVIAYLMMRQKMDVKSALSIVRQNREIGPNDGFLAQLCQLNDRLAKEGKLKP

CCc1ccc(C(=O)NCCCC[C@H](NC(=O)[C@H](Cc2ccc(C(F)(F)P(=O)(O)O)cc2)NC(=O)[C@H](Cc2ccccc2)NC(=O)CO[C@H]2C[C@@H](C)CC[C@@H]2C(C)C)C(N)=O)cc1 [Compound 8]
> 1000 nM: all assays above
